Compounds with a hit are over-represented: about 4.5% of the library has one in this group of screens.
GPR7 antag: GPR7 receptor antagonists, primary screen, cell-based, fluorescence, single concentration; GPR7-expressing cells, fluorescence antagonist assay; inhibition, % at 4.4 µM; 1.1% of 290,000 active; AID 1861, 2009; in the data active = inhibition above about 16%, passing the limit was not always enough;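 note: cells stimulated with the agonist NPW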
Target sequence (P48145 whole entry, looked up): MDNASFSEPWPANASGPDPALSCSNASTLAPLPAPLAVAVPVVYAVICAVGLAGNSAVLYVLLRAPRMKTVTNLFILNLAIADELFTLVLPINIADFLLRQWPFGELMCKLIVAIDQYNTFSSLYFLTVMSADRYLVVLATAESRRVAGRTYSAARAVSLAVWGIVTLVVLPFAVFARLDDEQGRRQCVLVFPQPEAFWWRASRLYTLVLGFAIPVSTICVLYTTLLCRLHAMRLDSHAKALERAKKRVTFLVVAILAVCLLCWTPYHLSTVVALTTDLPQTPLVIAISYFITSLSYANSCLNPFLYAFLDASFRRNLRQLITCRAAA
OX1R antag-1: OX1R (HCRTR1) antagonists, primary screen, fluorescence, CHO/OX1R cells, Fluo-8 calcium, orexin A; 0.43% of 330,000 active; AID 434989, 2010; inhibition, % at 5 µM; Fluo-8 calcium fluorescence;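 active = inhibition above its plate's threshold, mean inhibition of all tested compounds on the plate plus 3 SD, cut at about 37% in these data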
TAAR1 antagonist: human TAAR1 antagonists, primary screen, Fluo-8 calcium fluorescence, CHO RD-HGA16 cells | Trace amine-associated receptor 1 (Homo sapiens), Q96RJ0 | antagonist | inhibition, % at 3 µM | 1.5% of 360,000 active | AID 624466, 2012;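 active = inhibition above a per-plate cutoff, the mean inhibition of test compounds on that plate plus 3 SD, cut at about 49% in these data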
Target sequence (Q96RJ0 whole entry, looked up): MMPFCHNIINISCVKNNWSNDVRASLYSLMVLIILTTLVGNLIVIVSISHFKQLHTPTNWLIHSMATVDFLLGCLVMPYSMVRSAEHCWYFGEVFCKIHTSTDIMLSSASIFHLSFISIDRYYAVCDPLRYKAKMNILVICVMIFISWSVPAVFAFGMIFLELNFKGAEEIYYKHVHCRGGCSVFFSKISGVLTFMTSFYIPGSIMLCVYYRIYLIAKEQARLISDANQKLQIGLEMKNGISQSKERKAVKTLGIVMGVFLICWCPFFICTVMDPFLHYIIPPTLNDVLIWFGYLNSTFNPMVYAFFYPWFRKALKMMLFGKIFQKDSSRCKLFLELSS
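System: RD-HGA16 CHO cells with stable hTAAR1 and Gα16 | Probe or stimulus: EC80 β-phenethylamine stimulus | Dosing: 3 µM, single point | Times: Dye loading 75 min at 37 °C, then 30 min room temperature | Measured by: Fluo-8 calcium-sensitive fluorescence | Read-out basis: % inhibition of agonist calcium response | Replicates: n of 1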
OX1R antag-2: antagonists of human orexin 1 receptor (OX1R); Orexin/Hypocretin receptor type 1 (Homo sapiens), O43613; OX1R-expressing cells, FRET antagonist read-out; inhibition, % at 6.6 µM; 1.8% of 330,000 active; in the data active = inhibition mostly above about 38%, no sharp cut-off; inactive = mostly below about 40%
TAAR1 agonist: human TAAR1 agonists, primary screen, Fluo-8 calcium fluorescence, CHO RD-HGA16 cells; 0.99% of 360,000 active; AID 624467, 2012; Trace amine-associated receptor 1 (Homo sapiens), Q96RJ0; vehicle wells 0%, saturating PEA agonist 100%; activation, % at 3 µM;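 active = activation above the mean activation of all test compounds in the run plus 3 SD, cut at about 38% in these data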
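System: CHO-derived RD-HGA16 cells with stable Gα16 and human TAAR1 / Times: 17-24 h plating, Fluo-8 75 min 37 °C, 30 min RT / Technique: calcium-sensitive Fluo-8 signal, excitation 470-495, emission 515-575 nm / Measure: % activation relative to PEA EC100 response / Benchmarks: DMSO and PEA EC100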
CHO parental Ca: ATP-evoked calcium signal inhibitors, parental CHO, primary screen, counter-screen for OX1R antagonist project, cell-based, fluorescence, Fluo-8 calcium dye; parental CHO-K1, ATP-induced calcium, Fluo-8 fluorescence; AID 463079, 2010; inhibition, % at 5.6 µM; 0.63% of 330,000 active;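 active = inhibition above that plate's mean sample inhibition plus 3 SD, cut at about 26% in these data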
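Measured by: calcium-sensitive Fluo-8 fluorescence / Test system: CHO parental line / Controls: ATP-challenged DMSO wells low, unchallenged DMSO wells high / Measure: % inhibition / Compound: single nominal dose of 5.6 µM per compound / Replicates: single well per compound, no replicates / Reagent: ATP as calcium-mobilizing challenge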
Numbers stand for hits; 0 = inactive; - = no result shown.

SMILES | GPR7 antag | OX1R antag-1 | TAAR1 antagonist | OX1R antag-2 | TAAR1 agonist | CHO parental Ca
COc1ccc(NS(=O)(=O)c2cc(NC(=O)Cc3cccs3)ccc2C)cc1 | 0 | 0 | 0 | 0 | 0 | 0
COc1ccc(OC)c2c1C(=O)C(Cl)=C(Cl)C2=O | 0 | 69 | 71 | 104 | 0 | 75
CCOCCCn1c(SCC(=O)Nc2ccc3[nH]c(=O)[nH]c3c2)nc2ccccc2c1=O | - | 0 | 0 | 0 | 0 | 0
CCCCc1c(-c2cccc(OC)c2)ncn1CCc1ccccc1OC | - | - | 56 | - | 0 | -
CC(C)Oc1cccc(NC(=O)C2(C)CCN2C(C)C)c1 (stereo not drawn) | - | - | 0 | - | 0 | -
COc1ccc([C@H]2CC(=O)C=C(c3cccc(Br)c3)C2)cc1 | - | 0 | 0 | 0 | 0 | 0
O=C1/C(=C/c2ccc(N3CCOCC3)o2)SC(=Nc2ccccc2)N1CCc1c[nH]c2ccccc12 | 0 | 75 | - | 0 | - | 92
Cc1cccc(OCCCC(=O)Nc2ccc(N3CCCCC3)cc2)c1 | 0 | 0 | 64 | 0 | 73 | 0
Cc1ccc(S(=O)(=O)N2CCOCC2)cc1NC(=O)CNCc1ccc(Cl)cc1Cl | - | 0 | 59 | 0 | 0 | 0
COc1cc(C(C)=O)ccc1OCC(=O)Nc1ccc(C)c(S(=O)(=O)N2CCCCCC2)c1 | - | 53 | 77 | 0 | 0 | 33
Cc1ccc2n(n1)c(=O)c(Cc1ccccc1)c([O-])[n+]2-c1ccccc1 | 0 | 0 | 0 | 48 | 0 | 0
O=C(Cn1nnc(-c2ccccc2NC(=O)c2ccccc2F)n1)NC1CCCC1 | 0 | 0 | 0 | 0 | 0 | 32.2
O=C(N[C@H](Cc1ccccc1)C(=O)N1CCN(c2ncccn2)CC1)[C@H]1O[C@@H](n2ccc(=O)[nH]c2=O)[C@H](O)[C@@H]1O | - | - | 0 | - | 0 | -
CCc1cc(C(=O)NC2CCCc3c2cnn3-c2cccc(C)c2C)n(C)n1 (stereo not drawn) | 0 | 0 | 0 | 60.1 | 0 | 62.4
CC(C)NC(=O)c1ccc(COc2ccc(C(C)(C)C)cc2)o1 | 0 | 0 | 0 | 0 | 0 | 66
Nc1ncnc2nc(SCCOc3ccc(Cl)cc3)[nH]c12 | 0 | 0 | 0 | 0 | 0 | 0
COc1ccccc1-c1nnc2sc(-c3ccc(N(C)C)cc3)nn12 | 0 | 0 | 0 | 69 | 0 | 0
COC(=O)C(Cc1ccc(O)cc1)NS(=O)(=O)Cc1ccccc1 (stereo not drawn) | - | - | 0 | - | 0 | -
O=C(Nc1ccc(Cl)c(Cl)c1)Nc1nccs1 | 0 | 0 | 0 | 0 | 43 | 0
COCCNC(=O)CN(C(=O)c1ccc(N2CCCC2)nc1)c1ccc(F)c(Cl)c1 | 0 | - | 0 | - | 0 | -
Cn1nc(C(F)(F)F)c(-c2ccc(F)cc2)c1NC(=O)c1ccco1 | 0 | 0 | 0 | 0 | 0 | 0
Cn1cc([N+](=O)[O-])c(C(=O)NNC(=O)c2ccc([N+](=O)[O-])cc2Cl)n1 | 0 | 0 | 0 | 44 | 0 | 0
N#Cc1ccc(N)cc1OCCCN1CCCCC1 | - | - | 0 | - | 0 | -
Cc1cccc(-n2c(C)nc3c(cnn3-c3ccc(F)cc3)c2=O)c1 | 0 | 0 | 0 | 0 | 0 | 35
Cc1cccc(C)c1-n1c(SCC(=O)N2CC(=O)Nc3ccccc32)nc2ccccc2c1=O | 0 | 0 | 0 | 0 | 0 | 0
SMILES | GPR7 antag | OX1R antag-1 | TAAR1 antagonist | OX1R antag-2 | TAAR1 agonist | CHO parental Ca
CCCCC1CCC(C(=O)OC(C)C(=O)Nc2ccc(NC(C)=O)cc2)CC1 (stereo not drawn) | 0 | 0 | 0 | 0 | 0 | 0
N/C(Cc1ccc(Cl)c(Cl)c1)=N\OC(=O)c1cccs1 | 20.3 | 0 | 0 | 0 | 0 | 0
CNc1oc(-c2ccccc2Cl)nc1C#N | 0 | 0 | 0 | 0 | 0 | 0
O=C(CS(=O)(=O)c1ccc(F)cc1)Nc1nnc(-c2ccccc2Cl)o1 | - | 0 | 0 | 45.4 | 0 | 0
CN(CC(=O)Nc1ccc(F)cc1[N+](=O)[O-])C1CCS(=O)(=O)C1 (stereo not drawn) | - | 0 | 0 | 34 | 0 | 0
COc1ccccc1C(=O)C1Nc2ccccc2-c2nnc(SC)nc2O1 (stereo not drawn) | 0 | 0 | 0 | 50 | 0 | 0
CC(=O)Nc1cccc(-c2csc(C(C)(O)c3ccc(F)c(F)c3)n2)c1 (stereo not drawn) | - | - | 0 | - | 0 | -
COc1ccc(C2CC(=O)C(c3ccc(C)cc3)=CN2Cc2ccccc2)cc1 (stereo not drawn) | - | - | 0 | - | 0 | -
CCC(C)(C(=O)NC1CCCCC1)N(Cc1ccco1)C(=O)c1cnccn1 (stereo not drawn) | 16 | 0 | 0 | 0 | 0 | 0
Cc1c(C(=O)c2ccc([N+](=O)[O-])cc2)c(=O)n(C)c(=O)n1C | 0 | 0 | 0 | 73.8 | 0 | 0
COc1ccc(Cl)cc1C(=O)N(Cc1nc(-c2cccc(C)c2)no1)C(C)C | 0 | 0 | 0 | 0 | 0 | 47
COC(=O)C1=C(C)N(Cc2ccccc2C(F)(F)F)C(=NCc2ccc(C(F)(F)F)cc2)NC1c1ccc(C(F)(F)F)cc1 (stereo not drawn) | - | - | 0 | - | 0 | -
COc1ccc(NS(=O)(=O)c2ccc(Cl)c(C(=O)O)c2)cc1S(=O)(=O)N1CCCCC1 | 0 | 0 | 0 | 0 | 0 | 43
Cc1nn(CCN)c(C)c1Cl | 0 | 0 | 58 | 0 | 91 | 0
CC1(C(=O)NCc2ccccc2)CN(S(C)(=O)=O)CC(=O)N1Cc1ccco1 (stereo not drawn) | - | - | 0 | - | 0 | -
COC(=O)[C@@]12C[C@@H](CC(=O)N3CCCC3)C(=O)N(Cc3ccccc3)C1=CCC(C)(C)C2 | - | - | 0 | - | 0 | -
N=c1c(C(=O)NCc2ccco2)cc2c(=O)n3ccccc3nc2n1CC1CCCO1 (stereo not drawn) | 0 | 0 | 0 | 49.5 | 0 | 0
Nc1nnc(Sc2ncccc2[N+](=O)[O-])s1 | 0 | 0 | 0 | 39 | 0 | 0
C/C(=N\NC(=O)c1ccccc1)c1cc2cc([N+](=O)[O-])ccc2oc1=O | 0 | 0 | 0 | 0 | 0 | 0
CC(OC(=O)CC1CC2CCC1C2)C(=O)Nc1cccc(S(=O)(=O)N2CCOCC2)c1 (stereo not drawn) | - | 0 | 0 | 0 | 0 | 0
CCCOc1ccc(C(=O)Nc2cccnc2)cc1 | 0 | 0 | 0 | 0 | 0 | 0
CC(=O)c1c(C)[nH]c(C(=O)OCC(=O)c2ccc(C)s2)c1C | - | 0 | 0 | 0 | 0 | 0
O=[N+]([O-])c1ccc(OCCOCCOc2ccc([N+](=O)[O-])cc2)cc1 | 0 | 0 | 0 | 0 | 0 | 0
CCCNC(=O)COc1ccc(S(=O)(=O)Nc2ccc(C)cc2)cc1 | 0 | 0 | 0 | 0 | 40 | 0
COc1cc(Cl)ccc1OCc1cc(C(=O)N2CCN(C3CCCCC3)CC2)no1 | - | - | 0 | - | 0 | -
Cc1ccc(NC(=O)C2CCN(S(=O)(=O)c3ccc4c(c3)NC(=O)C(C)S4)CC2)c(Cl)c1 (stereo not drawn) | 0 | 0 | 0 | 0 | 0 | 0
C(=N\Nc1nc2ccccc2s1)/c1ccc2c(c1)OCO2 | 0 | 0 | 0 | 75 | 0 | 0
CN(C(=O)c1cccc(NC(=O)Cc2ccc(NC(=O)C3CCCN(C(=O)C4CCCCC4)C3)cc2)c1)C1CCCCC1 (stereo not drawn) | - | - | 0 | - | 0 | -
